From ChEMBL document CHEMBL1140337, “Synthesis and structure-activity relationships of a new series of retinoid-related biphenyl-4-ylacrylic acids endowed with antiproliferative and proapoptotic activity” (J Med Chem, 2005)

Tests used:
NB-4 = assay: Concentration of compound required for inhibition of (NB4) human promyelocytic leukemia cell growth by 50%; assay type: functional, cell-based
Outline: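 Leukemia cells exposed to drug for 24 h; growth inhibition assessed by cell counting at 72 h. IC50 = concentration reducing cell number 50% versus untreated control. Where SD is given, mean of three independent experiments.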

[1] = Concentration of compound required for inhibition of (IGROV-1/Pt1) human cisplatin resistant ovarian carcinoma cell growth by 50%; assay type: functional
Outline: (§1)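 Ovarian carcinoma cells in log-phase growth seeded in duplicate; drug added 24 h after seeding, cells harvested after 72 h of exposure and counted with a cell counter. IC50 = concentration giving 50% fewer cells than untreated control. Where SD is reported, mean of three independent experiments.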

[2] = biological target: T1, Retinoic acid receptor beta (Homo sapiens, UniProt P10826); assay: Effective concentration against retinoic acid receptor beta in COS-7 cells co-expressing DR5-tk-CAT reporter; value range (0.1-0.3); assay type: cell-based
T1 sequence (P10826 whole entry): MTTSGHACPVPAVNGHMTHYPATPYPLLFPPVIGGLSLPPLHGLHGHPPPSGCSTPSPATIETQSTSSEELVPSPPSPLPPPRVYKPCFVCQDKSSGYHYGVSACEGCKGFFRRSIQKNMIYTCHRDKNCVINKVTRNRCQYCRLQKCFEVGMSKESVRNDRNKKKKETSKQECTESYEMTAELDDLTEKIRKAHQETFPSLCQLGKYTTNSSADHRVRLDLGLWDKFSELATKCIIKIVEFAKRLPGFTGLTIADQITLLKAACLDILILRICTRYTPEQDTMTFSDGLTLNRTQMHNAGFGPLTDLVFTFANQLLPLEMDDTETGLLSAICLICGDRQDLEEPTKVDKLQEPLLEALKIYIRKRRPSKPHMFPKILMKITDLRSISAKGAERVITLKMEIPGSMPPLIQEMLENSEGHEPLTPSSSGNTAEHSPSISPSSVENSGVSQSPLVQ

IGROV-1 [3] = assay: Percent level of apoptosis induced by 72 hr of exposure with IC80 in (IGROV-1) human ovarian carcinoma cells; assay type: functional
[4] = Effective concentration against retinoic acid receptor gamma in COS-7 cells co-expressing DR5-tk-CAT reporter; value range (0.1-0.3); assay type: cell-based
Outline: (§2)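 COS-7 cells transfected with the relevant RAR isoform (alpha, beta or gamma) plus a DR5-tk-CAT reporter. 24 h post-transfection, cells treated 24 h with increasing compound concentrations. CAT activity measured in cell extracts, normalized to a beta-galactosidase transfection control.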

[5] = Percent level of apoptosis induced by 72 hr of exposure with IC80 in (IGROV-1/Pt1) human cisplatin resistant ovarian carcinoma cells; assay type: functional
[6] = Effective concentration against retinoic acid receptor alpha in COS-7 cells co-expressing DR5-tk-CAT reporter; value range (0.1-0.4); assay type: cell-based; outline: as §2
IGROV-1 [7] = assay: Concentration of compound required for inhibition of (IGROV-1) human ovarian carcinoma cell growth by 50%; assay type: functional, cell-based; outline: as §1
[8] = Effective concentration against retinoic acid receptor alpha in COS-7 cells co-expressing DR5-tk-CAT reporter; assay type: cell-based; outline: as §2
[9] = Effective concentration against retinoic acid receptor gamma in COS-7 cells co-expressing DR5-tk-CAT reporter; assay type: cell-based; outline: as §2
[10] = biological target: T1, Retinoic acid receptor beta; assay: Effective concentration against retinoic acid receptor beta in COS-7 cells co-expressing DR5-tk-CAT reporter; assay type: cell-based; outline: as §2
[11] = Effective concentration against retinoic acid receptor gamma in COS-7 cells co-expressing DR5-tk-CAT reporter; value range (0.1-0.5); assay type: cell-based; outline: as §2
[12] = Effective concentration against retinoic acid receptor alpha in COS-7 cells co-expressing DR5-tk-CAT reporter; value range (4.6-8.9); assay type: cell-based; outline: as §2
[13] = biological target: T1, Retinoic acid receptor beta; assay: Effective concentration against retinoic acid receptor beta in COS-7 cells co-expressing DR5-tk-CAT reporter; value range (3.9-7.2); assay type: cell-based; outline: as §2
[14] = biological target: T1, Retinoic acid receptor beta; assay: Effective concentration against retinoic acid receptor beta in COS-7 cells co-expressing DR5-tk-CAT reporter; value range (6.1-9.8); assay type: cell-based; outline: as §2
[15] = Effective concentration against retinoic acid receptor alpha in COS-7 cells co-expressing DR5-tk-CAT reporter; value range (13.9-29.7); assay type: cell-based; outline: as §2
[16] = Effective concentration against retinoic acid receptor gamma in COS-7 cells co-expressing DR5-tk-CAT reporter; value range (0.8-2.4); assay type: cell-based; outline: as §2
[17] = biological target: T1, Retinoic acid receptor beta; assay: Effective concentration against retinoic acid receptor beta in COS-7 cells co-expressing DR5-tk-CAT reporter; value range (7.5-41.1); assay type: cell-based; outline: as §2
[18] = Effective concentration against retinoic acid receptor gamma in COS-7 cells co-expressing DR5-tk-CAT reporter; value range (0.6-1.5); assay type: cell-based; outline: as §2
[19] = Effective concentration against retinoic acid receptor alpha in COS-7 cells co-expressing DR5-tk-CAT reporter; value range (5.6-59.1); assay type: cell-based; outline: as §2

Compound	IC50 (NB-4) [nM]	IC50 [1] [nM]	Apoptosis (IGROV-1 [3]) [%]	IC50 (IGROV-1 [7]) [µM]	also measured
O=C(O)/C=C/c1ccc(-c2ccc(O)c(C34CC5CC(CC(C5)C3)C4)c2)cc1 [ADAROTENE]	82	400	65		EC50 [2]: 200 nM; EC50 [4]: 100 nM; Apoptosis [5]: 30%; EC50 [6]: 200 nM
O=Cc1cc(/C=C/C(=O)O)ccc1-c1ccc(O)c(C23CC4CC(CC(C4)C2)C3)c1	1050	2630	44	1.28	
O=C(O)/C(F)=C\c1ccc(-c2ccc(O)c(C34CC5CC(CC(C5)C3)C4)c2)cc1	22400	> 3000		> 3	
O=C(O)/C(F)=C/c1ccc(-c2ccc(O)c(C34CC5CC(CC(C5)C3)C4)c2)cc1	81	630		0.37	
O=C(O)/C=C/c1ccc(-c2ccc(O)c(C34CC5CC(CC(C5)C3)C4)c2)cc1F	170	430	47	0.2	
O=C(O)/C=C/c1ccc(-c2ccc(O)cc2)cc1	78700	156000	3	89	EC50 [8]: > 100 µM; EC50 [9]: > 100 µM; EC50 [10]: > 100 µM; Apoptosis [5]: 1%
O=C(O)/C=C/c1ccc(-c2ccc(O)c(Cl)c2)cc1				26	
C/C(=C\c1ccc(-c2ccc(O)c(C34CC5CC(CC(C5)C3)C4)c2)cc1)C(=O)O	2300	10000		7.19	
O=C(O)/C=C/c1ccc(-c2ccc(O)c(-c3ccccc3)c2)cc1	45300	12500	7	19	EC50 [8]: > 100 µM; EC50 [9]: > 100 µM; EC50 [10]: > 100 µM; Apoptosis [5]: 1%
CC(C)(C)c1cc(-c2ccc(/C=C/C(=O)O)cc2)ccc1O	42300	30000		30	
O=P(O)(O)/C=C/c1ccc(-c2ccc(O)c(C34CC5CC(CC(C5)C3)C4)c2)cc1	> 200000	> 20000		> 20	
O=C(O)c1ccc2cc(-c3ccc(O)c(C45CC6CC(CC(C6)C4)C5)c3)ccc2c1 [O-DEMETHYLATED ADAPALENE]	400	620	38		Apoptosis [5]: 25%
O=C(O)/C=C/c1ccc2c(ccc3cc(O)c(C45CC6CC(CC(C6)C4)C5)cc32)c1	1500	2100		2.2	
C/C(=C\C(=O)O)c1ccc(-c2ccc(O)c(C34CC5CC(CC(C5)C3)C4)c2)cc1	6700	16600	26	9.97	
OC/C=C/c1ccc(-c2ccc(O)c(C34CC5CC(CC(C5)C3)C4)c2)cc1	9100	10600		10.8	
O=C(O)C#Cc1ccc(-c2ccc(O)c(C34CC5CC(CC(C5)C3)C4)c2)cc1	1200	1520	52	1.15	
O=C(O)/C=C/c1ccc(-c2ccc(O)c(CC3CCCCC3)c2)cc1	2200	2300	25	2.58	EC50 [11]: 200 nM; EC50 [12]: 6.4 µM; EC50 [13]: 5.3 µM; Apoptosis [5]: 9%
CC1(c2cc(-c3ccc(/C=C/C(=O)O)cc3)ccc2O)CCCCCCCCCCC1				3.57	
N#C/C=C/c1ccc(-c2ccc(O)c(C34CC5CC(CC(C5)C3)C4)c2)cc1	14300	12700	2	8.3	
COC(=O)/C=C/c1ccc(-c2ccc(O)c(C34CC5CC(CC(C5)C3)C4)c2)cc1	18200	3500		0.61	
CCOP(=O)(/C=C/c1ccc(-c2ccc(O)c(C34CC5CC(CC(C5)C3)C4)c2)cc1)OCC	1700	> 20000		19.7	
O=C(O)c1ccc(-c2ccc(O)c(C34CC5CC(CC(C5)C3)C4)c2)cc1	35200	> 3000		> 3	
O=C(O)/C=C/c1ccc(-c2cc(O)cc(C34CC5CC(CC(C5)C3)C4)c2)cc1	1200			1.31	
Cc1cc(O)c(C23CC4CC(CC(C4)C2)C3)cc1-c1ccc(/C=C/C(=O)O)cc1	1700	2920		1.14	
O=C(O)CCc1ccc(-c2ccc(O)c(C34CC5CC(CC(C5)C3)C4)c2)cc1	63600	44500	26	48.4	
O=C(O)/C=C/c1ccc(-c2ccc(O)c(C34CC5CC(CC(C5)C3)C4)c2)c(Cl)c1	200	730	74	0.58	
O=C(/C=C/c1ccc(-c2ccc(O)c(C34CC5CC(CC(C5)C3)C4)c2)cc1)Nc1ccc(O)cc1	2000	10500	2	6.6	EC50 [14]: 7.7 µM; EC50 [15]: 20.3 µM; EC50 [16]: 1400 nM
O=C(O)C1CC1c1ccc(-c2ccc(O)c(C34CC5CC(CC(C5)C3)C4)c2)cc1 (stereo not given)	39400	> 20000		> 20	
Nc1ccccc1NC(=O)/C=C/c1ccc(-c2ccc(O)c(C34CC5CC(CC(C5)C3)C4)c2)cc1	1800	2000	8	2.1	EC50 [17]: 17.6 µM; EC50 [18]: 900 nM; EC50 [19]: 18.2 µM
O=C(O)/C=C/c1ccc(-c2ccc(C34CC5CC(CC(C5)C3)C4)c(O)c2)cc1	> 10000		23	6.13	
